In general, Inhibition refers to the share of the control response that was lost under treatment. Higher therefore signals a response far below the control.

This note sets out measurements from ChEMBL document CHEMBL1123083, “Synthesis and antiherpetic activity of (S)-, (R)-, and (+/-)-9-[(2,3-dihydroxy-1-propoxy)methyl]guanine, linear isomers of 2'-nor-2'-deoxyguanosine” (J Med Chem, 1985).

Molecules are shown by their SMILES. In brackets after ≈: the same amount, converted by molar mass. Activity calls are given as the source filed them. The calls are words filed in the database; no cut-off is given here.

Data set [1] concerns Human betaherpesvirus 5. As to the kind of experiment: In vitro anti viral activity tested against HCMV(AD169) virus on MRC-5 cell monolayers; NA=Not active at 25 ug/mL. It is filed as functional, organism-based. The settings on record: MRC5. In a few lines:
(§1)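 MRC-5 monolayers were infected with HCMV AD169 for 1 h at 37 °C. Compound diluted in maintenance medium was then added and incubation continued for 7 days at 37 °C. Monolayers were stained and plaques counted. ED50 is the concentration reducing plaque number by 50%.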

The subject of data set [2] is Human alphaherpesvirus 1. As to the kind of experiment: Efficacy was evaluated against Systemic HSV-1 infection in mice at a daily dose of 3.1 mg/kg administered subcutaneously. The arrangement: dose 3.1 mg/kg, route subcutaneous. The conditions noted are these: mouse, in vivo, sc. The format is ADME, organism-based. In short, it runs like this: (§2)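 ICR/Ha mice (10–20 g, mixed sex) were infected intraperitoneally with 50–100 LD50 of HSV-1 Schooler. Subcutaneous dosing of 0.1 mL twice daily for 4 days started immediately after infection. Groups were of about 10 mice. Survival was recorded daily for 15 days and reported as survivors/total and mean survival time (95% CI). Transformed survival times were compared with placebo-treated infected mice (p < 0.05).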

Data set [3] deals with Human alphaherpesvirus 1. In words: Efficacy was evaluated against Systemic HSV-1 infection in mice at a daily dose of 0.8 mg/kg administered subcutaneously. The format is ADME, organism-based. Also on record: dose 0.8 mg/kg, route subcutaneous. The settings on record: mouse, in vivo, sc. In a few lines:
as §2

Data set [4] relates to Human alphaherpesvirus 1. In words: Efficacy was evaluated against Systemic HSV-1 infection in mice at a daily dose of 3.1 mg/kg administered subcutaneously; Tested mice 10. The format is ADME, organism-based. Also on record: dose 3.1 mg/kg, route subcutaneous. The settings on record: mouse, in vivo, sc. In a few lines: as §2
For data set [5], the system named is Human alphaherpesvirus 1. In words: In vitro anti viral activity tested against HSV-1(Schooler) virus on Rabbit kidney cell cultures; 1-3. The format is functional. The conditions noted are these: Human alphaherpesvirus 1, kidney; read-out: ED50 (the source's name). In a few lines:
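Confluent primary rabbit kidney monolayers were preincubated with serial drug dilutions in EMEM with 2% fetal calf serum and neomycin. They were then challenged with about 10 TCID50 of […] and incubated at 37 °C. Cytopathology was scored on day 5.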

Data set [6] concerns Human alphaherpesvirus 1. In words: Efficacy was evaluated against Systemic HSV-1 infection in mice at a daily dose of 12.5 mg/kg administered subcutaneously; Tested mice 10. Also on record: dose 12.5 mg/kg, route subcutaneous. The settings on record: mouse, in vivo, sc. The format is organism-based. In a few lines:
as §2

The subject of the next data set is Human alphaherpesvirus 3. As to the kind of experiment: In vitro anti viral activity tested against VZV(KMcC) virus on MRC-5 cell monolayers; 1-2. The settings on record: Human alphaherpesvirus 3, MRC5; read-out: ED50 (the source's name). The format is functional.
Data set [7] relates to Human betaherpesvirus 5. As to the kind of experiment: In vitro anti viral activity tested against HCMV(AD169) virus on MRC-5 cell monolayers; 0.4-1.6. The settings on record: Human betaherpesvirus 5, MRC5; read-out: ED50 (the source's name). The format is functional. In a few lines:
as §1

Another data set concerns Human alphaherpesvirus 2. As to the kind of experiment: In vitro anti viral activity tested against HSV-2(Curtis) virus on Rabbit kidney cell cultures; 3-6. It is filed as functional. The settings on record: Human alphaherpesvirus 2, kidney; read-out: ED50 (the source's name). In a few lines: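 Confluent primary rabbit kidney monolayers were preincubated with serial drug dilutions in EMEM with 2% fetal calf serum and neomycin. They were then challenged with about 10 TCID50 of HSV-1 Schooler or HSV-2 Curtis and incubated at 37 °C. Cytopathology was scored on day 5. ED50 is the concentration preventing cytopathology in half of the infected cultures.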

Data set [8] deals with Human alphaherpesvirus 1. As to the kind of experiment: Efficacy was evaluated against Systemic HSV-1 infection in mice at a daily dose of 0.8 mg/kg administered subcutaneously; Tested mice 10. It is filed as organism-based. Also on record: dose 0.8 mg/kg, route subcutaneous. The settings on record: mouse, in vivo, sc. In short, it runs like this: as §2
Data set [9] deals with Human alphaherpesvirus 1. As to the kind of experiment: Evaluated for DNA polymerase inhibition activity against herpes simplex virus-1 (HSV-1). The format is functional. In short, it runs like this:
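Step II mixture supplied the phosphorylated test material. Step I: compound with HSV-1 thymidine kinase, 4 h, 37 °C. Step II: then HSV-1-infected HeLa crude extract plus GMP kinase, overnight, 30 °C. A 20 μL sample went to a 1 h, 37 °C DNA polymerase assay at pH 8 with activated salmon sperm DNA, 0.05 mM each dNTP ([³H]dTTP) and infected HeLa extract. (NH₄)₂SO₄ 0.1 M was present for the viral enzyme and omitted for the cellular polymerases. Read-out: TCA-precipitable radioactivity.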

In the next data set the test system is Mus musculus. In words: Efficacy was evaluated against Systemic HSV-1 infection in mice at a daily dose of 12.5 mg/kg administered subcutaneously. It is filed as ADME, organism-based. The arrangement: dose 12.5 mg/kg, route subcutaneous. The conditions noted are these: in vivo, sc. In a few lines: as §2
The subject of data set [10] is DNA polymerase (Homo sapiens). As to the kind of experiment: Evaluated for DNA polymerase inhibition activity against HeLa cells.

For the compound `Nc1nc(O)c2ncn(COCC(O)CO)c2n1` (single isomer, unassigned; form 2), the ED50 result with Human betaherpesvirus 5 [1] is “inactive”.

Take `Nc1nc2c(ncn2COC(CO)CO)c(=O)[nH]1` [GANCICLOVIR]: the Average survival is 12.6 days with Human alphaherpesvirus 1 [2], 9.8 days with Human alphaherpesvirus 1 [3] and 14.6 days in the data set on Mus musculus. Moreover, the results for the Survivors in the data set with Human alphaherpesvirus 1 [4], in the data set on Human alphaherpesvirus 1 [6] and in the data set with Human alphaherpesvirus 1 [8] were 5, 7 and 3, respectively. In addition, the EC50 in the data set with Human alphaherpesvirus 1 [5] turned out to be 1 µg/mL (≈ 3.92 µM); in the data set on Human alphaherpesvirus 3, 1 µg/mL (≈ 3.92 µM); in the data set with Human betaherpesvirus 5 [7], 0.4 µg/mL (≈ 1.57 µM); with Human alphaherpesvirus 2 it was 3 µg/mL (≈ 11.8 µM). The Inhibition is reported as 55% in the data set with Human alphaherpesvirus 1 [9] and 13% in data set [10].
